LMPTP block: blocks human LMPTP phosphatase; P24666; recombinant LMPTP-A, OMFP fluorogenic substrate, fluorescence intensity; inhibition, % at 20 µM; 360,000 tested, 0.22% active;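 active = compounds that cut the enzyme signal by at least half of the control window in the single-dose screen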;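 note: plate controls were DMSO wells with enzyme plus substrate for no effect and substrate without enzyme for full effect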
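Assay system: LMPTP-A enzyme. Input: 0.625 nM LMPTP-A final. Probe or stimulus: 400 µM OMFP. Compound dosing: single 20 µM dose. Schedule: 50 min dark incubation at room temperature. Detection: fluorescence intensity of OMFP turnover product. Read-out: percent inhibition versus substrate-only and uninhibited controls. Benchmarks: no-enzyme low control, uninhibited high control.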
HKDC1 inhibitor: inhibitors of human hexokinase HKDC1; 340,000 tested, 0.16% active; inhibition, % at 20 µM; Q2TB90; AID 493160; recombinant HKDC1, G6PDH/diaphorase resazurin coupled fluorescence;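 active = inhibition above about 35% when tested at 20 µM, limit read from the data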;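 note: plate controls were DMSO wells with enzyme for no effect and DMSO wells lacking enzyme for full effect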
Target sequence (Q2TB90 whole entry, looked up): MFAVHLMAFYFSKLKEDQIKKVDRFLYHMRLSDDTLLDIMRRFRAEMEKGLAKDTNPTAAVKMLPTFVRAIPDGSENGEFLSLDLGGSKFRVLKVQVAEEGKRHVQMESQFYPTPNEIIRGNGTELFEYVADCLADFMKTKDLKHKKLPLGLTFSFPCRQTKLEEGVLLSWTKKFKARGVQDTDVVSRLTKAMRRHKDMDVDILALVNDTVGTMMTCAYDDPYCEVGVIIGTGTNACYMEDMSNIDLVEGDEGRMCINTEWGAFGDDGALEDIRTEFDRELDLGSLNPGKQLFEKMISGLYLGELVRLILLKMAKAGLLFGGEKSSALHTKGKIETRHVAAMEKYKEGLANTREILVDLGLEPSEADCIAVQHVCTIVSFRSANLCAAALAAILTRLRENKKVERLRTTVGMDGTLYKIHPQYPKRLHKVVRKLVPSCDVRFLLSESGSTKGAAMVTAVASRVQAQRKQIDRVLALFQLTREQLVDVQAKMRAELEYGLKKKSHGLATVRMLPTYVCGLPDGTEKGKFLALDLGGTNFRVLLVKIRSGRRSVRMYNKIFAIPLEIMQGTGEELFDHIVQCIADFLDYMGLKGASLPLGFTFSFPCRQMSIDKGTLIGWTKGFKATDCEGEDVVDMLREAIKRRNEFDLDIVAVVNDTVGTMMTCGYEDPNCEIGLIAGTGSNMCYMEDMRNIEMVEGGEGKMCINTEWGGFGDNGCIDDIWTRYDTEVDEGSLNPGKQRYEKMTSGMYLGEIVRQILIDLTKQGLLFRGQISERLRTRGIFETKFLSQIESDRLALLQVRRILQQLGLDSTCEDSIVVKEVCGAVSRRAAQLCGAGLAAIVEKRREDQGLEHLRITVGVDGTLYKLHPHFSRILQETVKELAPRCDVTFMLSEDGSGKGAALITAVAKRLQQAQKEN
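test system = in-house recombinant HK5 (HKDC1) enzyme | amount = HKDC1 at 5 µg/mL | control set = DMSO-enzyme wells negative, buffer-substituted wells positive | compound = one dose of 20 µM, 1% DMSO | schedule = reaction time 90 min, room temperature, protected from light | technique = resorufin fluorescence at 613 nm | reagent = glucose with 1 mM ATP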
STEP inh: STEP (human) phosphatase inhibition; P54829; recombinant STEP, OMFP fluorogenic substrate, fluorescence; inhibition, % at 20 µM; 360,000 tested, 0.25% active;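 active = inhibition at 20 µM, scaled per plate between control wells, above about 37%, limit read from the data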;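 note: 0% = DMSO with enzyme and substrate and 100% = substrate only without enzyme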
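Also added – OMFP at 25 µM · Test system – STEP tyrosine phosphatase · Technique – FITC-channel fluorescence of OMFP product · Schedule – 20 min at room temperature, dark · Evaluation – control-normalized % inhibition with plate pattern correction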
SUMO1-SIM PPI: SUMO1-SIM interaction modulation; 360,000 tested, 0.33% active; SUMO1 binding to a labelled peptide, TR-FRET, 1 h; inhibition, % at 20 µM; P63165; in the data active = inhibition above about 37%
Scp1 inh: Scp-1 (human) phosphatase inhibition | Q9GZU7 | Recombinant Scp1, phosphopeptide, malachite green phosphate absorbance | AID 493091 | 340,000 tested, 0.88% active | inhibition, % at 20 µM;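 active = inhibition above about 50% at 20 µM, limit read from the data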;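 note: plate controls were DMSO wells with enzyme for no effect and wells lacking enzyme for full effect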
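Test system: SCP-1 catalytic domain; Buffer or medium: Acidic Tris acetate buffer with magnesium and detergent; Also added: Phosphorylated 17-residue peptide substrate; Compound: single 20 µM dose, 1% DMSO; Schedule: enzyme reaction 45 min at room temperature, colour 5 min, stabilisation 30 min; Signal: Phosphate-binding colour reagent, absorbance read at 630 nm.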
DNMT1 block: DNMT1 (human) enzyme inhibition. P26358. inhibition (reported as % activation of signal), % at 10 µM. 360,000 tested, 0.83% active. DNMT1 molecular beacon, Hinp1I cleavage, fluorescence; in the data active = inhibition above about 50%
HKDC1 act conf2: HKDC1 (human) activation, single-dose confirmed; shares compounds with HKDC1 inhibitor; recombinant HKDC1, G6PDH/diaphorase resazurin fluorescence; active compounds read low; inhibition, % at 20 µM; AID 504708; 740 tested, 14% active;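 active = inhibition at or below a set negative limit, negative inhibition meaning the enzyme was activated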
Starred values were filed as active, the others as inactive; . = no result given. This is a sample that favours compounds with a hit; in the whole collection about 1.8% have one here.

SMILES | LMPTP block | HKDC1 inhibitor | STEP inh | SUMO1-SIM PPI | Scp1 inh | DNMT1 block | HKDC1 act conf2
CCC(O)(CC)C(=O)NN(C(=O)CCl)c1ccccc1 | 0 | -4 | -2 | 4 | -8 | 4 | .
CCCCC[C@H](O)/C=C/[C@@H]1[C@@H](C/C=C\CCCC(=O)OC)[C@@H](O)C[C@H]1O | 1 | 77* | -13 | 15 | -6 | -1 | 61
COc1cccc(-c2oc3c(c2C#CC2(N)CCCCC2)C(O)CCC3)c1 (centres undefined) | 1 | . | . | -10 | . | . | .
Oc1cc(-c2ccccc2)c2ccccc2c1 | 3 | 27 | 0 | -2 | -9 | -27 | -6
CCN(CC)c1ccc2c(c1)oc(=O)c1c(Cl)cc(=O)oc12 | 1 | 49* | -15 | 27 | -4 | 42 | 48
COc1cc(N=c2ssnc2Cl)cc(OC)c1 | 40 | -51 | 6 | -2 | -5 | -5 | -33
COc1ccc2nc(NC(=O)c3cc(C)oc3C)sc2c1 | 1 | 0 | 0 | 1 | -3 | -7 | .
COc1cc(C(=O)N(Cc2ccccc2)c2cccc(C)c2)ccc1OCC(=O)N1CCOCC1 | 0 | . | 2 | -2 | . | 1 | .
COc1cc2c(C#N)c(N3CCc4ccccc4C3)nc(N)c2c(N)n1 | 4 | 41* | 6 | 47* | 5 | 25 | -21
COc1cc(/C=C(/C#N)C(=O)Nc2ccccc2)c(Br)cc1OCc1ccc(C(=O)O)cc1 | 1 | 15 | -1 | 3 | 1 | 2 | .
Fc1ccccc1N=C1NN=C(c2ccccc2)CS1 | 0 | -82 | -1 | -5 | 4 | -12 | -53*
O=C(Nc1ccc(F)cc1)C(=O)c1c(O)[nH]c2ccc([N+](=O)[O-])cc12 | 16 | 42* | 7 | -9 | 43 | -9 | -4
O=C(NCc1ccccn1)c1cc(S(=O)(=O)N2CCN(c3ccccc3)CC2)ccc1Cl | -1 | 73* | 1 | 2 | 6 | 0 | -3
Cc1ccc(-c2ccc(/C=C3\C(=O)ON=C3c3ccccc3)o2)c([N+](=O)[O-])c1 | 0 | 43* | 2 | 34 | -1 | 54* | 10
CCn1c(=S)[nH]c2scc(-c3cccs3)c2c1=O | -1 | 3 | 0 | 11 | -1 | -9 | .
CCOC(=O)C1CCN(C(=O)Nc2ccc3nc(-c4ccco4)c(-c4ccco4)nc3c2)CC1 | 80* | 43* | 68* | 106* | 67* | 113* | 0
O=C(Nc1ccc(O)cc1C(=O)O)c1cccs1 | -1 | 0 | 4 | 13 | 3 | -7 | .
O=C(COc1ccccc1/C=C\c1[nH]c(=O)[nH]c(=O)c1[N+](=O)[O-])Nc1ccccc1 | -1 | 40* | 3 | 25 | -4 | 35 | 9
CCN(CC)C(=O)Cn1cc(S(=O)(=O)CC(=O)Nc2ccc(C(N)=O)cc2)c2ccccc21 | 1 | -3 | -2 | -2 | -5 | 2 | .
CCC(=O)c1ccc(OCC(=O)Nc2nc(C)cs2)cc1 | 0 | -8 | 2 | 2 | -5 | 3 | .
CCN(CC)S(=O)(=O)c1cccc(C(=O)N/N=C(\C)c2ccc(O)cc2O)c1 | 0 | -43 | -3 | 16 | -7 | -4 | -19
S=C(NCCc1ccc(Cl)cc1)NCc1ccccc1 | 0 | -63 | 1 | 2 | 7 | 5 | -12
O=S(=O)(c1cc(Cl)cc(Cl)c1O)N1CCC2(CC1)OCCO2 | -1 | 34 | -1 | 5 | 22 | 0 | -12
O=C1C=CC2(O[C@H](c3ccccc3)[C@@H](c3ccccc3)O2)[C@H](Sc2ccccc2O)C1 | 1 | 29 | 1 | 7 | -2 | -6 | .
O=[N+]([O-])c1ccc(Sc2nc3ccccc3o2)c([N+](=O)[O-])c1 | 2 | 35* | 5 | -17 | -6 | 52* | 30
SMILES | LMPTP block | HKDC1 inhibitor | STEP inh | SUMO1-SIM PPI | Scp1 inh | DNMT1 block | HKDC1 act conf2
CCOc1ccc(CCNc2ccc3nnc(-c4ccccc4)n3n2)cc1OCC | 2 | -5 | -14 | 20 | -7 | 28 | .
Oc1ccc(O)c(Cc2nc3ccccc3[nH]2)c1 | 13 | 54* | 4 | 1 | 3 | -8 | 56
CCCCC[C@H](O)/C=C/[C@@H]1[C@@H](C/C=C\CCCC(=O)O)[C@@H](O)C[C@H]1O | -1 | -7 | -1 | -3 | -11 | 0 | .
C/C(=N\NC(=O)c1cc(C2CC2)nc2ccccc12)c1ccc(O)cc1O | 0 | -44 | -4 | 3 | -10 | -1 | -6
Cc1ccc(S(=O)(=O)CC(=O)Nc2ccc3nc(C)sc3c2)cc1 | 0 | 0 | -1 | 1 | -5 | -2 | .
CC(C(=O)O)N1C(=O)/C(=C/C=C/c2ccco2)SC1=S (centres undefined) | 78* | 56* | 99* | 100* | 79* | 83* | 5
CCCCCC(=O)Nc1cc(S(=O)(=O)O)cc2cc(S(=O)(=O)O)cc(O)c12 | 96* | 33 | 99* | 119* | 102* | -19 | 19
COc1cc(/C=C2/C(=O)NN(c3ccc(Cl)c(Cl)c3)C2=O)cc([N+](=O)[O-])c1O | 6 | 50* | 9 | 9 | 92* | 10 | 33
COc1ccc(CCN(Cc2ccccn2)C(=S)Nc2cccc(C)c2)cc1OC | -1 | -3 | -1 | 1 | -6 | 8 | .
CCn1cc(C(=O)NCc2ccccc2)c(=O)c2cc(F)c(N3CCN(C(=O)c4ccco4)CC3)cc21 | 6 | 8 | 2 | 13 | 4 | -9 | .
CNc1c(NC(=O)C2CCC(C)CC2)c(=O)oc2ccccc12 (centres undefined) | -2 | -1 | 12 | -2 | -3 | 6 | .
Cc1nonc1C(=O)N/N=C/c1ccncc1 | -2 | -2 | -1 | -1 | -6 | -1 | .
COc1ccccc1CNC(=O)c1cc(-c2cc(F)ccc2OC(C)C)n[nH]1 | 1 | . | 1 | 4 | . | -4 | .
COc1ccccc1N(C)S(=O)(=O)c1ccc(Cl)c(C(=O)NCC2(N(C)C)CCCCC2)c1 | -1 | 42* | 0 | 0 | -3 | 3 | -28
Cc1nc2c(c(=O)c3ccccc3n2C)c(=O)n1-c1ccccc1 | 0 | 51* | -4 | 9 | 4 | 2 | 56
Cc1nc2[nH]c(=S)[nH]c(=O)c2nc1C | -2 | -5 | -2 | 6 | 5 | -8 | .
COc1ccc2c(c1)[C@H]1[C@H](CO2)[C@H](c2ccccc2)[C@]2(C)C(=O)N(Cc3ccc(C)cc3)CC(=O)N12 | 1 | -3 | 1 | 3 | -8 | -2 | .
NS(=O)(=O)c1ccc(N/N=C/c2ccc(O)c(O)c2O)c([N+](=O)[O-])c1 | 65* | 36* | 5 | 14 | 48 | -5 | -11
Cc1[nH]c2ccccc2c1C1=CC(=O)C=CC1=O | -1 | 58* | 1 | 3 | 4 | -17 | 53
